Folding enthalpy and Tm data for 54 sequences are collected here from the array DNA melting data of Ke et al. (doi:10.1101/2024.01.08.574731).

Series [1] is described as follows: folding enthalpy; higher = less favourable; fluorescence melt of hairpins on a sequencing array, two-state fit. The settings on record: sodium 0.088 M. In a few lines: (§1)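 Melting temperature and folding enthalpy were obtained by bootstrapped two-state fitting. Fits used Cy3 fluorescence of library hairpins with annealed Cy3 and quencher oligos on a sequenced MiSeq flow cell, imaged in 50 mM Na-HEPES pH 8.0, 25 mM NaCl in 2.5 °C steps up to 60 °C and normalised to pre-quench Cy3 and control constructs. Four replicates were combined by inverse-variance weighting, and fitted temperatures were raised by 9.35 °C to match UV melts.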

Series [2] in a line: melting temperature; fluorescence melt of hairpins on a sequencing array, two-state fit, raised by 9.35 °C to match UV melts. The settings on record: sodium 0.088 M. In a few lines:
as §1

With GCCCCAGCGAAAGCTGGC (((..(((....)))))), the folding enthalpy in series [1] was -5.59 kcal/mol. Besides, the Tm in series [2] was determined as 37.9 °C.
On to GCCCCAGGAAACTAGGGC ((((.((....)).)))), for which, in series [1], the folding enthalpy is -29.1 kcal/mol. In series [2], the Tm was 46.4 °C.
Taken in the same sequence, the figures for GCCCCCCCGAAAGGGGGC (((..(((....)))))) were -11.2 kcal/mol and 65.2 °C.
Taken in the same sequence, the figures for GCCCCCCGAAAGGGAGGC (((.(((....))).))) were -29.8 kcal/mol and 67 °C.
Taken in the same sequence, the figures for GCCCCCGAAAGGGAAGGC ((((((....)))..))) were -27 kcal/mol and 55.7 °C.
With GCCCCCGAAAGGGCCGGC ((((((....)))..))), the folding enthalpy in series [1] was -16.4 kcal/mol. The Tm in series [2] amounted to 54.3 °C.
Taken in the same sequence, the figures for GCCCCCGAAAGGGCGGC ((((((....))).))) were -23.2 kcal/mol and 68.5 °C.
Taken in the same sequence, the figures for GCCCCCGGAAACAGGGGC (((((.(....).))))) were -35 kcal/mol and 56.7 °C.
Taken in the same sequence, the figures for GCCCCCGGAAACGGGAGC ((.((((....)))).)) were -25 kcal/mol and 54.2 °C.
On to GCCCCGACGAAAGTCGGC (((..(((....)))))), for which the folding enthalpy in series [1] was -4.92 kcal/mol. Besides, the Tm in series [2] came out at 41.1 °C.
With GCCCCGCGAAAGCCGCGC ((.(.((....)).).)), the folding enthalpy in series [1] was -13.7 kcal/mol. In addition, the Tm in series [2] was 31.5 °C.
Taken in the same sequence, the figures for GCCCCGCGAAAGCGCTGC ((..(((....)))..)) were -9.38 kcal/mol and 31.6 °C.
Taken in the same sequence, the figures for GCCCCGCGAAAGCTGAGC ((.(.((....)).).)) were -10.7 kcal/mol and 35 °C.
Taken in the same sequence, the figures for GCCCCGCGAAAGCTTGGC (((..((....))..))) were -19.9 kcal/mol and 43.1 °C.
For GCCCCTACGAAAGTAGGC (((..(((....)))))), in series [1], the folding enthalpy was -6.61 kcal/mol. Further, the Tm in series [2] amounted to 36.7 °C.
Taken in the same sequence, the figures for GCCCCTCCGAAAGGAGGC (((..(((....)))))) were -5.85 kcal/mol and 39.8 °C.
Taken in the same sequence, the figures for GCCCGACGAAAGTCCGGC (((.(((....))).))) were -30.7 kcal/mol and 51.8 °C.
Regarding GCCCGCCGAAAGGCGGC (((.(((....)))))), in series [1], the folding enthalpy is -7.03 kcal/mol. For the same sequence, the Tm in series [2] was determined as 66.6 °C.
Taken in the same sequence, the figures for GCCCGCGAAAGCGAAGGC ((((((....)))..))) were -24.8 kcal/mol and 63.3 °C.
Taken in the same sequence, the figures for GCCCGCGAAAGCGGAGGC ((((((....)))..))) were -13.7 kcal/mol and 60 °C.
Taken in the same sequence, the figures for GCCCGGCGAAAGCCACGC ((..(((....)))..)) were -8.86 kcal/mol and 35.9 °C.
Consider GCCCGGCGAAAGCCTTGC ((..(((....)))..)), for which the folding enthalpy in series [1] is -8.46 kcal/mol. The Tm in series [2] is 35.7 °C.
In the case of GCCCGGCGAAAGCGGAGC ((.(.((....)).).)), the folding enthalpy in series [1] was -14.8 kcal/mol. In addition, the Tm in series [2] was determined as 54.8 °C.
Taken in the same sequence, the figures for GCCCGGGCGAAAGCCGGC (((..(((....)))))) were -12.5 kcal/mol and 59.5 °C.
In the case of GCCCGTGCGAAAGCAGGC (((..(((....)))))), in series [1], the folding enthalpy was -12.4 kcal/mol. The Tm in series [2] came to 52 °C.
Taken in the same sequence, the figures for GCCCGTGGAAACATGGGC ((((.((....)).)))) were -46 kcal/mol and 61.2 °C.
Regarding GCCCTACGAAAGTAGGC (((.(((....)))))), in series [1], the folding enthalpy was -13 kcal/mol. In series [2], the Tm came to 56.8 °C.
Taken in the same sequence, the figures for GCCCTACGAAAGTATGGC (((.(((....))).))) were -34.3 kcal/mol and 49 °C.
In the case of GCCCTCACGAAAGTGGGC (((..(((....)))))), the folding enthalpy in series [1] was -19.4 kcal/mol. Besides, the Tm in series [2] worked out at 53.5 °C.
Taken in the same sequence, the figures for GCCCTCCGAAAGGAAGGC (((.(((....))).))) were -30.8 kcal/mol and 53 °C.
Taken in the same sequence, the figures for GCCCTCCGAAAGGACGGC (((.(((....))).))) were -40.7 kcal/mol and 50.4 °C.
Taken in the same sequence, the figures for GCCCTCGAAAGAGCTGGC ((((((....)))..))) were -24.7 kcal/mol and 42.3 °C.
As for GCCCTCGAAAGAGGAGGC ((((((....)))..))), the folding enthalpy in series [1] was -17 kcal/mol. Moreover, the Tm in series [2] was 51.9 °C.
Taken in the same sequence, the figures for GCCCTCGAAAGAGTCGGC ((((((....)))..))) were -24.1 kcal/mol and 40.9 °C.
Taken in the same sequence, the figures for GCCCTCGGAAACGAAGGC (((.(((....))).))) were -34.1 kcal/mol and 46.6 °C.
Taken in the same sequence, the figures for GCCCTCTCGAAAGAGGGC (((..(((....)))))) were -40.5 kcal/mol and 68.1 °C.
Consider GCCCTGCGAAAGCAAGGC (((.(((....))).))), for which the folding enthalpy in series [1] is -33.9 kcal/mol. Moreover, the Tm in series [2] came to 55.7 °C.
Taken in the same sequence, the figures for GCCCTGCGAAAGCACCGC ((..(((....)))..)) were -7.84 kcal/mol and 32.4 °C.
Taken in the same sequence, the figures for GCCCTGCGAAAGCCCGGC (((..((....))..))) were -23 kcal/mol and 39.1 °C.
Taken in the same sequence, the figures for GCCCTGCGAAAGCGCGGC (((..((....))..))) were -21.5 kcal/mol and 54.5 °C.
In the case of GCCCTGGGAAACCAAGGC (((.(((....))).))), the folding enthalpy in series [1] was -30.1 kcal/mol. Further, the Tm in series [2] is 44.8 °C.
Taken in the same sequence, the figures for GCCCTTCCGAAAGGAGGC (((..(((....)))))) were -17.7 kcal/mol and 41.1 °C.
Taken in the same sequence, the figures for GCCCTTCGAAAGAACGGC (((.(((....))).))) were -29.7 kcal/mol and 42.2 °C.
Taken in the same sequence, the figures for GCCCTTGGAAACAAGAGC ((.((((....)))).)) were -21.4 kcal/mol and 37.6 °C.
Consider GCCCTTGGAAACAGGGGC ((((.((....)).)))), for which the folding enthalpy in series [1] was -41.4 kcal/mol. Besides, the Tm in series [2] amounted to 54.4 °C.
Taken in the same sequence, the figures for GCCGAACGAAAGTTAGGC (((.(((....))).))) were -36.2 kcal/mol and 60.9 °C.
With GCCGAAGGAAACTTCGAC (.(((((....))))).), the folding enthalpy in series [1] is -19.8 kcal/mol. In addition, the Tm in series [2] turned out to be 41 °C.
Take GCCGACCGAAAGGTAGGC (((.(((....))).))): in series [1], the folding enthalpy is -37.5 kcal/mol. The Tm in series [2] came out at 69.3 °C.
In the case of GCCGACGAAAGTCCTGGC ((((((....)))..))), the folding enthalpy in series [1] is -20.2 kcal/mol. The Tm in series [2] came to 45.1 °C.
In the case of GCCGACGAAAGTCTTGGC ((((((....)))..))), the folding enthalpy in series [1] is -23.2 kcal/mol. In addition, the Tm in series [2] came out at 48.1 °C.
Taken in the same sequence, the figures for GCCGACGCGAAAGCGGGC (((..(((....)))))) were -18.1 kcal/mol and 65.9 °C.
Taken in the same sequence, the figures for GCCGAGACGAAAGTCGGC (((..(((....)))))) were -28.4 kcal/mol and 61.8 °C.
Taken in the same sequence, the figures for GCCGAGCGAAAGCCCAGC ((.(.((....)).).)) were -12.4 kcal/mol and 35.8 °C.
With GCCGAGCGAAAGCCGGGC (((..((....))..))), in series [1], the folding enthalpy is -13.3 kcal/mol. Also, in series [2], the Tm worked out at 67.2 °C.
